From ChEMBL document CHEMBL4043285 (J Med Chem, 2018)
Calls of active or inactive are those of the source. The calls are words filed in the database; no cut-off is given here.

Assays:
[1] = Inhibition of Aurk mouse L929sA cells transfected with human Fas assessed as increase in nuclear area after 24 hrs in presence of TNF by Hoechst 33342 staining-based microscopic assay
In short: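 L929sAhFAS cells treated with compound; mean nuclear area is measured and fitted as a sigmoidal dose–response curve.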

Aurora kinase B = Aurora kinase B (Homo sapiens, UniProt Q96GD4); assay: Inhibition of human recombinant AurKB after 4 hrs by ADP-Glo assay
[2] = Inhibition of Aurk mouse L929sA cells transfected with human Fas assessed as reduction in cell growth after 24 hrs in presence of TNF by Hoechst 33342 staining-based microscopic assay
In short: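 L929sAhFAS cells exposed to compound; total cell number is counted after 24 h. IC50 is fitted from a dose–response curve of cell growth.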

Aurora kinase A = biological target: T1, Aurora kinase A (Homo sapiens, UniProt O14965); assay: Inhibition of human recombinant AurKA after 4 hrs by ADP-Glo assay
T1 sequence (O14965 whole entry): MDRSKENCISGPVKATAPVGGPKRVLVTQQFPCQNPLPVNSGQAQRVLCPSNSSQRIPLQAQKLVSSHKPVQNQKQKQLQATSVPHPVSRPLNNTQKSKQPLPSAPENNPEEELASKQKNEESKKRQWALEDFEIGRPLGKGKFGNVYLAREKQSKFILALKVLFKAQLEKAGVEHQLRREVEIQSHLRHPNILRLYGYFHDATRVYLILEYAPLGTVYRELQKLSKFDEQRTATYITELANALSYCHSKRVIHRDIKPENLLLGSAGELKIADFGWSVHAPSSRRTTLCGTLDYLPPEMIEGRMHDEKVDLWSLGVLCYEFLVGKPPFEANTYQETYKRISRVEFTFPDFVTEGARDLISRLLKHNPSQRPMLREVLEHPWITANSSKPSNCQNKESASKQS

Aurk (Aurora kinase) [3] = assay: Inhibition of Aurk in mouse L929sA cells transfected with human Fas assessed as reduction in cell growth at 3 uM after 24 hrs in presence of TNF by Hoechst 33342 staining-based microscopic assay relative to control
Aurk (Aurora kinase) [4] = assay: Inhibition of Aurk in mouse L929sA cells transfected with human Fas assessed as increase in nuclear area at 3 uM after 24 hrs in presence of TNF by Hoechst 33342 staining-based microscopic assay relative to control; assay type: cell-based
Mus musculus = assay: Protection against TNF-induced hypothermia in TNF-induced SIRS C57BL/6J mouse model at 50 mg/kg administered via oral gavage treated 1.5 hrs prior to TNF challenge by thermometric analysis; assay type: functional, organism-based
In short: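 Mice were dosed orally by gavage at 50 mg/kg, 1.5 h before challenge with murine TNF (mTNF).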

[5] = biological target: T2, Receptor-interacting serine/threonine-protein kinase 1 (Homo sapiens, UniProt Q13546); assay: Inhibition of human recombinant RIPK1 after 4 hrs by ADP-Glo assay
T2 sequence (Q13546 whole entry): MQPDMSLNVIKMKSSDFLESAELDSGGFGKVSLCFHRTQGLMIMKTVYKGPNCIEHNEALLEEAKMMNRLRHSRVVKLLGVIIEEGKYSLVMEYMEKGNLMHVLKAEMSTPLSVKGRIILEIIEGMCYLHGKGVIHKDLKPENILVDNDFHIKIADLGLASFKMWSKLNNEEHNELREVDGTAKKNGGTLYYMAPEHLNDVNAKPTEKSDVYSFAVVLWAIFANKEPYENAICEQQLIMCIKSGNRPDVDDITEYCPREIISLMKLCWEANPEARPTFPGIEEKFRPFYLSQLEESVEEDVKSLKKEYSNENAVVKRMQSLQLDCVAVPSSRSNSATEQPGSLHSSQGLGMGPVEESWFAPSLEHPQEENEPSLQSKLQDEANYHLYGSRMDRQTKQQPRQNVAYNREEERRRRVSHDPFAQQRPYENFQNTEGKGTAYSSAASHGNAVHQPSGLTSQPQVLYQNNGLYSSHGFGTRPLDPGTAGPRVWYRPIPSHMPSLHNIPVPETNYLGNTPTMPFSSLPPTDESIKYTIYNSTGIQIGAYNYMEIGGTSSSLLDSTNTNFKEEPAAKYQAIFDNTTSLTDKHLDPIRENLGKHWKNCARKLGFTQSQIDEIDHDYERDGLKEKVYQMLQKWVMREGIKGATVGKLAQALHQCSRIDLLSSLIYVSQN

[6] = biological target: T3, Receptor-interacting serine/threonine-protein kinase 1 (Mus musculus) (UniProt Q60855); assay: Inhibition of RIPK1 in mouse L929sA cells transfected with human Fas assessed as inhibition in TNF-induced necroptosis at 3 uM pretreated for 0.5 hrs followed by TNF and zVAD.fmk addition measured after 3 hrs by Hoechst 33342/propidium iodide staining-based assay relative to control; assay type: cell-based
T3 sequence (whole entry): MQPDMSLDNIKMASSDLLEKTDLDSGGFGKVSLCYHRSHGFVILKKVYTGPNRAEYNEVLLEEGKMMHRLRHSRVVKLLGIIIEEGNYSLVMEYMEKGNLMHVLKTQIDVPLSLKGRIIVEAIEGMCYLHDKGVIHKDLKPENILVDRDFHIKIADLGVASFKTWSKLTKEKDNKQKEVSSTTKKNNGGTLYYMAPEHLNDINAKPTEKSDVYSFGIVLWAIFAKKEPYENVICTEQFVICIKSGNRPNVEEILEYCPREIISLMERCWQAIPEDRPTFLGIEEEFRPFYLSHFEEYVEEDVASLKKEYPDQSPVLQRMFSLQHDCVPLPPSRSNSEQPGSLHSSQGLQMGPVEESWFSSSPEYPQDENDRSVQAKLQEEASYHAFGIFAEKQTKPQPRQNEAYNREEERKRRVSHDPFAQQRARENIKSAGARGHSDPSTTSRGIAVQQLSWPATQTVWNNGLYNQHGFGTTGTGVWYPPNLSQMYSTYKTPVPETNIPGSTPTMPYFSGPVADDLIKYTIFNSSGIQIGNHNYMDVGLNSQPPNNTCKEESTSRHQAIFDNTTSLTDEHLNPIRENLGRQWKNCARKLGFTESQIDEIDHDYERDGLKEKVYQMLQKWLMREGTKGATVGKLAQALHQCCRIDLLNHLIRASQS

[7] = biological target: T3, Receptor-interacting serine/threonine-protein kinase 1 (Mus musculus); assay: Inhibition of RIPK1 in mouse L929sA cells transfected with human Fas assessed as inhibition in TNF-induced necroptosis at 3 uM pretreated for 24 hrs followed by TNF and zVAD.fmk addition measured after 3 hrs by Hoechst 33342/propidium iodide staining-based assay relative to control; assay type: cell-based

Aurora kinase B, sequence (Q96GD4 whole entry): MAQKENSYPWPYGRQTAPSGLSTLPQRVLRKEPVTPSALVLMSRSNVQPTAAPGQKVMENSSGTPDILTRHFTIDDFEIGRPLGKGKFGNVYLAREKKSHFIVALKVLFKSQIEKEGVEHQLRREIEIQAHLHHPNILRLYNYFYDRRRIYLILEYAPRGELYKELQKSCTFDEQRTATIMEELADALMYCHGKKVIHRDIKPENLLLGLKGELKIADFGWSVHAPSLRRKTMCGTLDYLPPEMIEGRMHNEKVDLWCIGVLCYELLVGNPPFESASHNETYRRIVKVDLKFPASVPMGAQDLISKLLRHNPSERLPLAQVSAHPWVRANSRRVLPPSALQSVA

| SMILES | IC50 [1] [nM] | IC50 (Aurora kinase B) [nM] | IC50 [2] [nM] | IC50 (Aurora kinase A) [nM] | inhibition at 24 h, 3 µM (Aurk (Aurora kinase) [3]) [%] | inhibition at 24 h, 3 µM (Aurk (Aurora kinase) [4]) [%] | Activity (Mus musculus) | IC50 [5] [nM] | inhibition [6] [%] | inhibition [7] [%] |
| --- | --- | --- | --- | --- | --- | --- | --- | --- | --- | --- |
| Cc1cc(Nc2cc(N3CCOCC3)nc(Nc3ccc(NC(=O)C4CC4)cc3)n2)n[nH]1 | > 3000 | 853 | > 3000 | 430 | < 50 | < 50 | Active | – | – | – |
| Cc1cc(Nc2cc(N3CCN(C)CC3)nc(Nc3ccc(NC(=O)C4CC4)cc3)n2)n[nH]1 | > 3000 | 1340 | > 3000 | 293 | < 50 | < 50 | Active | 178 | – | – |
| Cc1cc(Nc2cc(N3CCCCC3)nc(Nc3ccc(NC(=O)C4CC4)cc3)n2)n[nH]1 | > 3000 | 959 | > 3000 | – | < 50 | < 50 | inactive | – | – | – |
| CN1C(=O)NC(Cc2c[nH]c3c(Cl)cccc23)C1=O (configuration not stated) | – | > 3000 | – | > 3000 | – | – | Active | – | – | – |
| Cc1[nH]nc(Nc2cc(N3CCCCC3)nc(Nc3ccc(NC(=O)C4CC4)cc3)n2)c1C | > 3000 | – | > 3000 | – | < 50 | < 50 | – | – | < 50 | < 50 |
| Cc1cc(Nc2nc(Sc3ccc(NC(=O)C4CCCCC4)cc3)nc(N3CCN(C)CC3)n2)n[nH]1 | 400 | 229 | 330 | 210 | – | – | – | 2470 | < 50 | < 50 |
| Cc1cc(Nc2nc(Nc3ccc(NC(=O)C4CCCCC4)cc3)nc(N3CCN(C)CC3)n2)n[nH]1 | > 3000 | – | > 3000 | – | < 50 | < 50 | – | – | < 50 | < 50 |
| Cc1[nH]nc(Nc2cc(N3CCN(C)CC3)nc(Sc3ccc(NC(=O)C4CCCCC4)cc3)n2)c1C | > 3000 | – | > 3000 | – | < 50 | < 50 | – | – | < 50 | < 50 |
| Cc1[nH]nc(Nc2cc(N3CCOCC3)nc(Sc3ccc(NC(=O)C4CCCCC4)cc3)n2)c1C | > 3000 | – | > 3000 | – | < 50 | < 50 | – | – | < 50 | < 50 |
| Cc1[nH]nc(Nc2cc(N3CCCCC3)nc(Nc3ccc(NC(=O)C4CCCCC4)cc3)n2)c1C | > 3000 | – | > 3000 | – | < 50 | < 50 | – | – | < 50 | < 50 |
| Cc1[nH]nc(Nc2nc(Sc3ccc(NC(=O)C4CCCCC4)cc3)nc(N3CCN(C)CC3)n2)c1C | > 3000 | – | > 3000 | – | < 50 | < 50 | – | – | < 50 | < 50 |
